High-throughput results from PubChem.
MT1-MMP txn act = MT1-MMP promoter transcription activation. HT1080 MT1-MMP promoter luciferase reporter, luminescence, overnight; hits give high values. activation factor at 10 µM. hit rate 0.16% among 86,000. AID 750;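 active = activation factor of at least 2 for MT1-MMP transcription at 10 µM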
SF-1 act = SF-1 (human) activation | CHO-K1 Gal4-SF-1 LBD luciferase reporter; % increase over DMSO SF-1-specific signal | Q13285 | hit rate 1.9% among 65,000 | activation, % at 10 µM;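 active = activation above the mean activation of all tested compounds plus 3 SD, cut at about 50% in these data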
Target sequence (Q13285 whole entry, looked up, the tested form may be a part): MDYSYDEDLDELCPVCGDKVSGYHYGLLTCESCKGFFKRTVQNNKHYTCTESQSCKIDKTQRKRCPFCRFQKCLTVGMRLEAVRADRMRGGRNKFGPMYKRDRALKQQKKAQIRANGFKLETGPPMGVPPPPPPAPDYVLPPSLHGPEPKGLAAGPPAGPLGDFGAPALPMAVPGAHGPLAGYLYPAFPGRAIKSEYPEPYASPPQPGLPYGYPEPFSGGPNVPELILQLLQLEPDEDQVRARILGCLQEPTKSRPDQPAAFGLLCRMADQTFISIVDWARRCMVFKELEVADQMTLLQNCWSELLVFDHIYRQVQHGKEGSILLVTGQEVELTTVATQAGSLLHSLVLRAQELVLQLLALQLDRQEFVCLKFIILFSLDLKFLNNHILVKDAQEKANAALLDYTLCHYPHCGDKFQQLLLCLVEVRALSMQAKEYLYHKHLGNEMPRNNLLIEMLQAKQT
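Material: Gal4–SF-1 LBD one-hybrid luciferase reporter in CHO-K1 cells | Amount: 4,000 cells per well | Compound dosing: 10 µM single point, 1% DMSO | Schedule: 20 h compound treatment, 37 °C | Measured by: SteadyLite luciferase luminescence | Evaluation: Percent activation versus DMSO | Control set: DMSO-treated SF-1-transfected cells as negative, DMSO-treated mock-transfected cells lacking SF-1 as background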
HEK293 NFkB inh = inhibitors of the PMA/ionomycin-induced NF-kB reporter in HEK293 cells; HEK-293 NF-kB luciferase reporter, luminescence; inhibition, % at 3 µM; hit rate 0.21% among 62,000; AID 465;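 active = inhibition above the mean of all tested compounds plus 3 SD, cut at about 40% in these data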
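Material: HEK-293 cells with stable firefly luciferase reporter driven by four HIV NF-kB elements / Also added: PMA plus ionomycin mix as NF-kB-activating stimulus / Compound dosing: 3 µM once, 0.30% DMSO / Times: 1 h pretreatment, 16 h stimulation, 37 °C / Signal: luminescence / Evaluation: per-plate % inhibition versus controls / Benchmarks: DMSO and 10 µM reference inhibitor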
Jurkat tox 60K = cytotoxic compounds reducing Jurkat cell viability. Jurkat E6.1 viability, ATP luminescence, 48 h. inhibition, % at 4 µM. hit rate 1.2% among 56,000. AID 463;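 active = inhibition above the mean inhibition of all tested compounds plus 3 SD, cut at about 28% in these data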
RORa activator = activates the human nuclear receptor RORA | P35398 | CHO-K1 Gal4-RORA LBD luciferase reporter, luminescence; percent increase over mock-subtracted basal signal | activation, % at 10 µM | hit rate 1.5% among 65,000 | AID 560;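 active = activation above the mean of all tested compounds plus 3 SD, cut at about 49% in these data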
Of the large screens only hits and unclear results are named; the others gave an inactive call. The list is not random: actives were taken first. Their share in the collection is about 2.9%.

CC1(C)Cc2c(sc3nc(-c4cc5ccccc5o4)n(N)c(=O)c23)CO1	RORa activator 59
Clc1ccc(-n2ncc3c(NCCN4CCOCC4)ncnc32)cc1	none
CCOc1ccccc1CNC(=O)C1CCN(C(=O)c2sccc2-n2cccc2)CC1	none
COc1ccc(S(=O)(=O)N(CCc2ccccc2)CC(=O)O)cc1C	none (no result: SF-1 act, HEK293 NFkB inh, Jurkat tox 60K, RORa activator)
Brc1ccc(-c2nnc(-c3cccc(Br)c3)o2)cc1	none (no result: SF-1 act, HEK293 NFkB inh, Jurkat tox 60K, RORa activator)
CCC(=O)Nc1ccc2nc(C3CC3)n(Cc3ccccc3)c(=O)c2c1	SF-1 act 62.7
CCCc1cc(C(=O)NC2CCCC2)no1	RORa activator 61.2
CCC1=C2CC[C@H]3C(=O)N(c4ccccc4)C(=O)[C@H]3[C@H]2[C@@]2(Cc3ccccc3)C(=NCc3ccccc3)OC(=O)N2C1=O	none (no result: SF-1 act, HEK293 NFkB inh, Jurkat tox 60K, RORa activator)
CCCCn1c(-c2ccco2)nc2ccccc2c1=O	none (no result: SF-1 act, HEK293 NFkB inh, Jurkat tox 60K, RORa activator)
CCOC(=O)c1cnn2c(C)cc(-c3ccccc3)nc12	SF-1 act 65
O=c1c2ccccc2cnn1-c1nc2ccccc2s1	HEK293 NFkB inh 77.0
Cc1cc(=O)n2nc(N3CCC(C(=O)NCCC4=CCCCC4)CC3)sc2n1	none
Cc1cccc(N2CCN(C(=O)c3ccc(Cl)c(S(=O)(=O)NCc4ccco4)c3)CC2)c1C	SF-1 act 53, Jurkat tox 60K 84, RORa activator 51
CC(C)c1cc(C(=O)NC2CCCCC2)no1	SF-1 act 54.0
Cc1ccc2nc(-c3cccc(NC(=O)c4ccc5c(c4)OCCO5)c3)oc2c1	SF-1 act 55.2
c1cncc(-c2noc(-c3cccc4ccccc34)n2)c1	none (no result: SF-1 act, HEK293 NFkB inh, Jurkat tox 60K, RORa activator)
COc1ccc(CCNCc2csc3nc4ccccc4n23)cc1OC	Jurkat tox 60K 46.0
COc1ccc(OC)c(NC(=O)c2cc3sccc3n2C)c1	none
CCOC(=O)N1CCN(C(=O)CN2C(=O)COc3ccc(C(C)(C)C)cc32)CC1	none
C=CCN(C(=O)c1ccccc1)c1ccc(OC)cc1	Jurkat tox 60K 49 (no result: MT1-MMP txn act)
COc1ccc(C2=CC(c3ccc(OC)c(OC)c3)n3nnnc3N2)c(OC)c1 (stereo not drawn)	none
COc1ccc(-c2cc(C(=O)N3CCN(c4ccccn4)CC3)c3ccccc3n2)cc1	SF-1 act 89.6, RORa activator 73.6 (no result: Jurkat tox 60K)
Cc1nc2c(C(=O)N3CCCCC3)cnn2c(C)c1Cc1ccccc1F	RORa activator 75.5 (no result: Jurkat tox 60K)
COC(=O)c1ccc(C(=O)OC)c(NC(=O)c2ocnc2C)c1	none (no result: Jurkat tox 60K)
Cc1occc1-c1nc(-c2ccncc2)no1	none
Cc1cc(NC(=O)CCCS(=O)(=O)c2nc(-c3cccs3)cc(C(F)(F)F)n2)no1	Jurkat tox 60K 100.1
COc1ccc(C2CC(=O)c3c([nH]c(C(=O)OC(C)C)c3C)C2)cc1OC (stereo not drawn)	none (no result: MT1-MMP txn act, Jurkat tox 60K)
O=C(c1cc2c(s1)CCCC2)N1CCN(Cc2ccc3c(c2)OCO3)CC1	none
CCOc1ccc(-c2cc(C(=O)N3CCN(c4ccccn4)CC3)c3ccccc3n2)cc1	SF-1 act 90.9, RORa activator 76.0
COc1ccc(-c2nnc3c4ccccc4c(C)nn23)cc1	MT1-MMP txn act 2 (no result: SF-1 act, HEK293 NFkB inh, Jurkat tox 60K, RORa activator)
Nn1c(Nc2ccccc2)nc2ccccc21	RORa activator 50
Fc1cnc(N2CCOCC2)nc1N1CCc2ccccc21	SF-1 act 55
CN(CC1CCCO1)S(=O)(=O)c1ccc(C(=O)Nc2nc3cc4c(cc3s2)OCO4)cc1 (stereo not drawn)	none
O=C(Nc1ccc(NC(=O)C2CCCCC2)nc1)c1ccco1	none (no result: SF-1 act, HEK293 NFkB inh, Jurkat tox 60K, RORa activator)
Cc1nc(-c2ccccc2)nc2[nH]c(-c3ccccc3)cc(=O)c12	none (no result: SF-1 act, HEK293 NFkB inh, Jurkat tox 60K, RORa activator)
Cn1c2ccccc2c2ncn(CCC3=CCCCC3)c(=O)c21	SF-1 act 51
c1ccc2c(c1)Cc1cc(CN3CCOCC3)ccc1-2	RORa activator 67.7
CCC(=NC(C)c1ccccc1)c1c(O)n(C)c(=O)n(C)c1=O (stereo not drawn)	Jurkat tox 60K 54
C=CCNc1ncnc2c1cnn2-c1ccc(Cl)cc1	SF-1 act 50
CCOC(=O)N1CCN(C(=O)CSCC(=O)Nc2nc(-c3ccc4c(c3)OCO4)cs2)CC1	none
Cc1nc(NC(=O)c2cc3c(s2)CCCCC3)sc1C(=O)N(C)C	SF-1 act 60
O=C(Nc1ccc(N2CCOCC2)cc1)Nc1ccc2nc(-c3ccco3)c(-c3ccco3)nc2c1	Jurkat tox 60K 83
Cc1csc(SCC(=O)Nc2ncc(Cl)c(C)c2Cl)n1	none (no result: SF-1 act, HEK293 NFkB inh, Jurkat tox 60K, RORa activator)
